The text below walks through data of ChEMBL document CHEMBL1155530, “Identification of aryl 2-aminoimidazoles as biofilm inhibitors in Gram-negative bacteria” (Bioorg Med Chem Lett, 2010).

Series [1] relates to Pseudomonas aeruginosa. The series can be described thus: Inhibition of Pseudomonas aeruginosa PA14 biofilm formation after 24 hrs by crystal violet reporter assay. Format: functional, organism-based. Conditions: PA14, 24 h. Put shortly:
(§1)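 Biofilm formation measured by crystal violet reporter assay. Each compound was first screened at 100 µM. Compounds giving >95% inhibition then went to dose-response studies to derive IC50. Values are means of three or more experiments.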

Series [2] relates to Pseudomonas aeruginosa. Kind of series: Dispersion of Pseudomonas aeruginosa PA14 established biofilm at 100 uM after 24 hrs by crystal violet reporter assay. Format: functional, organism-based.
Series [3] has as its system Escherichia coli. Kind of series: Toxicity in Escherichia coli assessed as inhibition of planktonic growth at IC50 concentration measured up to 24 hrs. The format is organism-based. Conditions: in vivo.
The test system of series [4] is Escherichia coli. Kind of series: Dispersion of Escherichia coli established biofilm at 50 uM after 24 hrs by crystal violet reporter assay. Format: functional.
The test system of series [5] is Escherichia coli. The series can be described thus: Inhibition of Escherichia coli biofilm formation after 24 hrs by crystal violet reporter assay. Format: functional, organism-based. Summed up: as §1
Series [6] concerns Acinetobacter baumannii. The series can be described thus: Inhibition of Acinetobacter baumannii biofilm formation at 100 uM after 24 hrs by crystal violet reporter assay. Format: functional. Put shortly: as §1
Series [7] has as its system Pseudomonas aeruginosa. Kind of series: Inhibition of Pseudomonas aeruginosa PA14 biofilm formation at 100 uM after 24 hrs by crystal violet reporter assay. Format: functional. The conditions noted are these: PA14, 24 h. Put shortly: as §1
Series [8] deals with Escherichia coli. Kind of series: Inhibition of Escherichia coli biofilm formation at 100 uM after 24 hrs by crystal violet reporter assay. Format: functional. Put shortly: as §1
Series [9] deals with Acinetobacter baumannii. Kind of series: Dispersion of Acinetobacter baumannii established biofilm at 100 uM after 24 hrs by crystal violet reporter assay. Format: functional.
In series [10] the test system is Acinetobacter baumannii. The series can be described thus: Inhibition of Acinetobacter baumannii biofilm formation after 24 hrs by crystal violet reporter assay. Format: functional, organism-based. Summed up:
as §1

Active and inactive are the calls of the source. The rule behind the calls is not given here. Where only a bound is given, the exact number is not on record here.

In turn, `CCCCCCC(=O)Nc1ccc(-c2cnc(N)[nH]2)cc1` showed an IC50 with Pseudomonas aeruginosa [1] of 16.8 µM. Moreover, in the series on Pseudomonas aeruginosa [2], the outcome was inactive.
In the case of `Cl.Nc1ncc(-c2ccc(NC(=O)c3cc(F)cc(F)c3)cc2)[nH]1`, the values for the Activity entry with Escherichia coli [3] and with Escherichia coli [4] were “Non-toxic” and 51%, respectively. Further, the IC50 with Pseudomonas aeruginosa [1] is 27.6 µM; in the series on Escherichia coli [5], 5.2 µM. Further, the outcome in the series on Pseudomonas aeruginosa [2] was inactive.
`CCCCCc1ccc(C(=O)Nc2cccc(-c3cnc(N)[nH]3)c2)cc1`: the result in the series with Pseudomonas aeruginosa [2] was inactive. The compound further gave an IC50 with Escherichia coli [5] of 16.5 µM.
On the same counts, the results for `CCCCCc1ccc(C(=O)Nc2ccc(-c3cnc(N)[nH]3)cc2)cc1` are “inactive” and 39.4 µM.
In turn, `CCCCCCC(=O)Nc1cccc(-c2cnc(N)[nH]2)c1` gave an IC50 in the series with Pseudomonas aeruginosa [1] of 39.4 µM. Further, the result with Pseudomonas aeruginosa [2] was inactive.
As to `Nc1ncc(-c2ccc(-n3cc(-c4cc(F)cc(F)c4)nn3)cc2)[nH]1`, the inhibition at 100 µM with Acinetobacter baumannii [6] was 21%; in the series on Pseudomonas aeruginosa [7], under 5%; with Escherichia coli [8], 35%.
As to `CCCCCCCCCC(=O)Nc1ccccc1-c1cnc(N)[nH]1.Cl`, the Activity with Acinetobacter baumannii [9] was 40%. For the same compound, in the series with Pseudomonas aeruginosa [2], the outcome was inactive. The same compound gave an IC50 with Acinetobacter baumannii [10] of 43 µM.
`Nc1ncc(-c2ccccc2NC(=O)c2cc(F)cc(F)c2)[nH]1`: the inhibition at 100 µM in the series on Pseudomonas aeruginosa [7] and in the series with Escherichia coli [8] was under 5% throughout. Also, the outcome with Pseudomonas aeruginosa [2] was inactive.
`Cl.Nc1ncc(-c2ccc(NC(=O)/C=C/c3ccccc3)cc2)[nH]1` displayed an Activity with Escherichia coli [4] of 67%. Besides, the outcome in the series on Pseudomonas aeruginosa [2] was inactive. The compound also showed an IC50 in the series on Escherichia coli [5] of 16.3 µM.
For the compound `Nc1ncc(-c2cccc(NC(=O)CCC3CCCC3)c2)[nH]1`, in the series on Pseudomonas aeruginosa [2], the outcome was inactive. Also, the IC50 with Escherichia coli [5] amounted to 47 µM.
On the same counts, the results for `Nc1ncc(-c2cccc(NC(=O)C34CC5CC(CC(C5)C3)C4)c2)[nH]1` are “inactive” and 43.4 µM.
For the compound `Nc1ncc(-c2cccc(NC(=O)c3cc(F)cc(F)c3)c2)[nH]1`, the inhibition at 100 µM with Pseudomonas aeruginosa [7] was under 5%; with Escherichia coli [8] it was 64%. Also, the result in the series with Pseudomonas aeruginosa [2] was inactive.
